Where a name gives a salt, the structure may show the parent alone. Read-outs that look alike come from different tables or passages of the source.
What was measured:
E. coli SSB = E. coli SSB (Escherichia coli, UniProt P0AGE0); experiment: FP-based binding assay with SSB in place of NS3h; conditions: for inhibition at 100 µM: read-out: SSB (% I): percent inhibition of SSB binding to Cy5-dT15; for SSB binding inhibition relative to NS3h binding inhibition: 100 μM; for SSB (% I): percent inhibition of SSB binding to Cy5-dT15: 100 μM of each compound
Outline: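 Fluorescence polarisation assay with E. coli SSB in place of NS3h, using Cy5-dT15 (or Cy5-rU15 for titrations). Screen compounds were pin-transferred to 100 μM final, 1% DMSO. Excitation 635 nm, emission 667 nm; G-factor from probe-only wells. Percent inhibition was normalised to DMSO and to unlabeled dT20 or 100 μM primuline controls.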

HCV NS3h = biological target: T1, HCV NS3h (Hepatitis C virus genotype 1b, UniProt Q9WMX2); experiment: FP-based binding assay, NS3h displacement from Cy5-dT15 DNA; parameters: species or system hepatitis C virus genotype 1b (con1); conditions: for NS3h (% I): percent inhibition of NS3h binding to Cy5-dT15: 100 μM of each compound; for inhibition at 100 µM: read-out: NS3h (% I): percent inhibition of NS3h binding to Cy5-dT15, 100 μM of each compound; for ability to inhibit HCV helicase binding to DNA (in words): compared with ebselen
T1 sequence (Q9WMX2 1190-1657 limits assumed): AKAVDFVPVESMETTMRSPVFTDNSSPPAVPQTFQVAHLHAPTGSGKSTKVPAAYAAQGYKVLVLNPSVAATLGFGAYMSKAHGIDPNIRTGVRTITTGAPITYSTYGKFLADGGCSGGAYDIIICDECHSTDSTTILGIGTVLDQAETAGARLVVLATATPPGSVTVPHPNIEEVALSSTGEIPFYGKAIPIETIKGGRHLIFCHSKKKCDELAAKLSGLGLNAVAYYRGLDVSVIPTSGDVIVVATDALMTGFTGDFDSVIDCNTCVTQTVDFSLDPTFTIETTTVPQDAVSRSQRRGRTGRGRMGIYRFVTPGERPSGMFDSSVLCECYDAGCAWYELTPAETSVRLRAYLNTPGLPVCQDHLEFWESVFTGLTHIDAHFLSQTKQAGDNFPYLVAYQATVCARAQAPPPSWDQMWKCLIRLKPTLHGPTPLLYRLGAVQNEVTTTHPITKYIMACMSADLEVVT
Outline: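 Fluorescence polarization with Cy5-dT15 and NS3h: excitation 635 nm; parallel and perpendicular emission read at 667 nm; G-factor taken from probe-only wells. % inhibition normalized to DMSO-only (negative) and 200 nM dT20 or 100 μM primuline (positive) controls. Single-point tests at 100 μM. IC50 is the concentration displacing 50% of NS3h from DNA. Reversibility: 10 μM NS3h preincubated 1 h with test compound, then diluted 100–100 000-fold into Cy5-dT15 and compared with untreated controls.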

[1] = test system: HCV Con1/1b Rluc subgenomic replicon in Huh-7.5 cells; experiment: HCV subgenomic replicon assay; format: cell-based, hepatitis C virus genotype 1b; conditions: for antiviral potency relative to ebsulfur/ebselen (times more potent): replicon; for therapeutic index (CC50/EC50): replicon EC50 and Huh7.5 CC50
Outline: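 Huh-7.5 cells carrying a stable genotype 1b Con1 Renilla luciferase subgenomic replicon (kept in 0.25 mg/mL Geneticin) were seeded at 10 × 10^3 per well. Two-fold compound series, 0.5% final DMSO, 3 days at 37 °C, 5% CO2. Washed cells were lysed and Renilla luminescence read. EC50 is the concentration halving Rluc; CC50 comes from a parallel CellTiter-Glo viability run; three independent titrations.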

[2] = test system: HCV genotype 2a isolate (JFH1); conditions: 20 μM of each compound; ref Gastaminza et al.[9]; cited from earlier work
NS3h_1b(con1) [3] = biological target: T2, NS3h_1b(con1) (Hepatitis C virus genotype 1b, con1 …, UniProt Q9WMX2 1190-1657); experiment: fluorescence polarization
NS3h_2a(JFH1) = NS3h_2a(JFH1) (Hepatitis C virus genotype 2a, JFH1, UniProt Q99IB8 1194-1661); experiment: fluorescence polarization
NS3h_1b(con1) [4] = biological target: T2, NS3h_1b(con1); experiment: fluorescence polarization; remark: listed apart in the source
SSB = SSB (Escherichia coli, UniProt P0AGE0 1-178); experiment: fluorescence polarization
NS3h_1b(con1) [5] = biological target: T2, NS3h_1b(con1); experiment: fluorescence polarization; remark: listed apart in the source

Sequence of E. coli SSB (P0AGE0 2-178 limits assumed): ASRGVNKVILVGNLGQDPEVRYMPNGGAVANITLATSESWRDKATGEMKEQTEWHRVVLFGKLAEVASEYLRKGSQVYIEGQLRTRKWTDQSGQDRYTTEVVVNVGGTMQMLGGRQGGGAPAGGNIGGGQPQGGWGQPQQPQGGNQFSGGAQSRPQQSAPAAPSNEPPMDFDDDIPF
Sequence of SSB (P0AGE0 whole entry): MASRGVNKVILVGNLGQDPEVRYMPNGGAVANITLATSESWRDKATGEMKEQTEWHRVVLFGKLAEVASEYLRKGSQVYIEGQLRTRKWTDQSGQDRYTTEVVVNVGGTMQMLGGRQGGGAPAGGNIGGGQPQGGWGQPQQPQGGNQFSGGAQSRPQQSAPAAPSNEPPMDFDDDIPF
Sequence of NS3h_2a(JFH1) (Q99IB8 1194-1661): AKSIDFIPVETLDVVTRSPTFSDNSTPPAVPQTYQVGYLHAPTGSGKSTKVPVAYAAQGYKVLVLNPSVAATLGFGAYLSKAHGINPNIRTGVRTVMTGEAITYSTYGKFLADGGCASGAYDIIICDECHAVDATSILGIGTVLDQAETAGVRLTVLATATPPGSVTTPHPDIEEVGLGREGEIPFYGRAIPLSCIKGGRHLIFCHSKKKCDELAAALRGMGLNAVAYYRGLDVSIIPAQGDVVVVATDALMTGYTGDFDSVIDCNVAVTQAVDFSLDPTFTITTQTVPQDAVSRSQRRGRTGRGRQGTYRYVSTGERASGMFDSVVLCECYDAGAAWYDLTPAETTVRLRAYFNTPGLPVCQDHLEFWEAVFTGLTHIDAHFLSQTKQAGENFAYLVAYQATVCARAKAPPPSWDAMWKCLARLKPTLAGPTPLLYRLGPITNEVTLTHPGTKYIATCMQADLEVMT

With `O=C1c2c(O)ccc(O)c2C(=O)c2c(NCCNCCO)ccc(NCCNCCO)c21` [Mitoxantrone] as the molecule, how does the inhibition at 100 µM (E. coli SSB) read?
The inhibition at 100 µM was 121%.

And the “NS3h (% I): percent inhibition of NS3h binding to Cy5-dT15” value (“NS3h (% I): percent inhibition” for short) (HCV NS3h; 100 µM)?
Its value is 125%.

And the “NS3h (% I): percent inhibition” value (HCV NS3h; listed as mitoxantrone, 100 µM)?
The value was “more than 50%”.

Which “antiviral potency relative to ebsulfur/ebselen (times more potent)” value [1] does the source give for `O=c1c2ccc(Br)cc2sn1-c1ccccc1` [compound 3, 6-Bromo-2-phenylbenzo[d]isothiazol-3(2H)-one] here?
Its value is about 10 times.

And the “therapeutic index (CC50/EC50)” value [1]?
The value was about 1.

With `CN(C)[C@@H]1C(O)=C(C(=O)NCN2CCCC2)C(=O)[C@@]2(O)C(O)=C3C(=O)c4c(O)cccc4[C@@](C)(O)[C@H]3C[C@@H]12` [Rolitetracycline] as the molecule, how does the “HCV (% I): percent inhibition of HCV replication in cells” value (“HCV (% I): percent inhibition” below) [2] read?
The value was under 0%.

And the inhibition at 100 µM (E. coli SSB)?
The inhibition at 100 µM was 45%.

What about the inhibition at 100 µM (HCV NS3h) of the same molecule?
Its inhibition at 100 µM is -4%.

Which “ability to inhibit HCV helicase binding to DNA (in words)” value (HCV NS3h) does the source give for `Cn1c2ccccc2c(=O)n1-c1ccccc1` [compound 15, 1-Methyl-2-phenyl-1H-indazol-3(2H)-one] here?
Its value is “complete loss of activity”.

Which “HCV (% I): percent inhibition” value [2] does the source give for `C=CC1=C(C(=O)O)N2C(=O)[C@@H](NC(=O)C(=NOCC(=O)O)c3csc(N)n3)[C@H]2SC1.O` [HMS2052E19] here?
Its value is under 0%.

And the “SSB binding inhibition relative to NS3h binding inhibition” value (E. coli SSB)?
The value was 3–4 times.

And the “SSB (% I): percent inhibition of SSB binding to Cy5-dT15” value (“SSB (% I): percent inhibition” for short) (E. coli SSB)?
Its value is 95%.

What about the “NS3h (% I): percent inhibition” value (HCV NS3h) of the same molecule?
The value was 28%.

Which “decrease in the ability to inhibit HCV helicase (longer linker)” value (HCV NS3h; relative to peptide-linker analogues) does the source give for `O=C(CCn1sc2ccccc2c1=O)Nc1ccccc1` [compound 13, 3-(3-Oxobenzo[d]isothiazol-2(3H)-yl)-N-phenylpropanamide] here?
Its value is 10 fold.

Which “ability to inhibit HCV helicase binding to DNA (in words)” value (HCV NS3h) does the source give for `O=c1cc(-c2ccccc2)sn1-c1ccccc1` [compound 14, 2,5-Diphenylisothiazol-3(2H)-one] here?
Its value is “complete loss of activity”.

For `COc1cccc2c1C(=O)c1c(O)c3c(c(O)c1C2=O)C[C@@](O)(C(=O)CO)C[C@@H]3O[C@H]1C[C@H](N)[C@H](O)[C@H](C)O1` [Doxorubicin Hydrochloride], which “HCV (% I): percent inhibition” value [2] is on record?
The value was 100%.

And the inhibition at 100 µM (E. coli SSB)?
The inhibition at 100 µM was 90%.

What about the inhibition at 100 µM (HCV NS3h) of the same molecule?
The inhibition at 100 µM was 8%.

What does the source list for `O=c1c2cc(F)c(F)cc2sn1-c1ccccc1` [compound 2, 5,6-Difluoro-2-phenylbenzo[d]isothiazol-3(2H)-one]?
antiviral potency relative to ebsulfur/ebselen (times more potent) [1]: ~10 times; therapeutic index (CC50/EC50) [1]: ~1

Which “HCV (% I): percent inhibition” value [2] does the source give for `CCCCCCCCCOc1ccc2[nH]cc(CCN)c2c1` [5-Nonyloxy-tryptamine] here?
Its value is 100%.

What about the inhibition at 100 µM (E. coli SSB) of the same molecule?
Its inhibition at 100 µM is 67%.

What about the inhibition at 100 µM (HCV NS3h) of the same molecule?
Its inhibition at 100 µM is -8%.

For `Cl.NC1CCN(c2cccc(Cl)n2)CC1` [SR 57227A], which “HCV (% I): percent inhibition” value [2] is on record?
The value was 12%.

What about the “SSB (% I): percent inhibition” value (E. coli SSB) of the same molecule?
Its value is 133%.

And the “NS3h (% I): percent inhibition” value (HCV NS3h)?
The value was “–1%”.

Which results are given for `CC(O)CO.N[C@@H](C(=O)N[C@@H]1C(=O)N2C(C(=O)O)=C(CSc3cn[nH]n3)CS[C@H]12)c1ccc(O)cc1` [Seapuron]?
HCV (% I): percent inhibition of HCV replication in cells [2]: <0%; SSB binding inhibition relative to NS3h binding inhibition (E. coli SSB): 3–4 times; SSB (% I): percent inhibition of SSB binding to Cy5-dT15 (E. coli SSB): 56%; NS3h (% I): percent inhibition of NS3h binding to Cy5-dT15 (HCV NS3h): 22%

For `C=CC1=C(C(=O)O)N2C(=O)[C@@H](NC(=O)C(=NO)c3csc(N)n3)[C@H]2SC1` [Spectrum 001824], which “HCV (% I): percent inhibition” value [2] is on record?
Its value is 5.8%.

And the “SSB (% I): percent inhibition” value (E. coli SSB)?
The value was 96%.

And the “NS3h (% I): percent inhibition” value (HCV NS3h)?
Its value is 11%.

Which “HCV (% I): percent inhibition” value [2] does the source give for `CS(=O)(=O)Nc1ccc(Cc2noc(-c3ccc4[nH]cc(CCN)c4c3)n2)cc1.O` [L 694247] here?
Its value is under 0%.

And the “SSB (% I): percent inhibition” value (E. coli SSB)?
Its value is 37%.

What about the “NS3h (% I): percent inhibition” value (HCV NS3h) of the same molecule?
Its value is 3%.

For TTTTTTTTTTTTTTTTTTTT (ssDNA) [Cy5-dT20], which binding signal (NS3h_1b(con1) [3]) is on record?
The binding signal was 1 Ka relative to NS3h_1b(con1).

And the binding signal (NS3h_2a(JFH1))?
Its binding signal is ~2 Ka relative to NS3h_1b(con1).

Does TTTTTTTTTTTTTTT (ssDNA) [Cy5-dT15] bind (NS3h_1b(con1) [4])?
Result: binds

Does TTTTTTTTTTTTTTT (ssDNA) [Cy5-dT15] bind (SSB)?
Result: binds

Does UUUUUUUUUUUUUUU (ssRNA) [Cy5-rU15] bind (NS3h_1b(con1) [5])?
Result: binds

Does UUUUUUUUUUUUUUU (ssRNA) [Cy5-rU15] bind (SSB)?
Result: binds

Reference: article PMC4201343 (ACS Chemical Biology, 2014)
